Experimental data taken from ChEMBL document CHEMBL3822382 (Eur J Med Chem, 2016).
Activity calls are given as the source filed them. The calls are words filed in the database; no cut-off is given here.

Tests used:
[1] = test system: HT-29; experiment: Growth inhibition of combretastatin A-4 resistant human HT-29 cells after 24 hrs by MTT assay; format: functional, cell-based; settings: HT-29, 24 h
Procedure, shortened: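 Cells seeded at 5000/well (Ea.hy926 10,000/well) and exposed for 24 h to dilution series of 100 µM–5 pM, with DMSO as solvent control. MTT (0.5 mg/mL final) for 2 h. Formazan dissolved in SDS/acetic acid/DMSO and read at 570 nm against a 630 nm background. Viability taken relative to DMSO controls; IC50 from dose–response curves, mean of four independent experiments.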

[2] = Growth inhibition of human HCT116 cells expressing wild type p53 after 72 hrs by MTT assay; format: functional, cell-based; settings: HCT-116, 72 h
Procedure, shortened: (§1)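 HCT-116 cells, p53 wild-type or p53-/-, seeded at 5000/well and treated 72 h with dilution series (100 µM–5 pM) or DMSO. MTT 0.5 mg/mL for 2 h, absorbance at 570/630 nm. Viability relative to DMSO controls; IC50 from dose–response curves, mean of three independent experiments ± S.D.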

[3] = Growth inhibition of p53 null human HCT116 cells after 72 hrs by MTT assay; format: functional, cell-based; settings: HCT-116, 72 h; procedure, shortened: as §1
[4] = test system: HT-29; experiment: Cell cycle arrest in combretastatin A-4 resistant human HT-29 cells assessed as accumulation at S phase at 50 nM after 24 hrs by propidium iodide staining-based flow cytometry (reference value: 13.7 +/- 0.3%); format: functional
[5] = test system: HT-29; experiment: Cell cycle arrest in combretastatin A-4 resistant human HT-29 cells assessed as accumulation at G2 phase at 100 nM after 24 hrs by propidium iodide staining-based flow cytometry (reference value: 15.6 +/- 0.1%); format: functional
Procedure, shortened: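 HT-29 cells (200,000/well) were treated 24 h with 100 nM indole, 5 μM CA-4 or DMSO. Cells were trypsinized, fixed in 4% formaldehyde (20 min, RT) and permeabilized in 90% ice-cold methanol (30 min). They were immunostained with anti-phospho-histone H3 (Ser10) (5 μg/mL, 37 °C, 1 h) plus an AlexaFluor-488 secondary, then stained with PI/RNase (30 min, 37 °C). Flow cytometry of 10,000 single cells assigned G1/S/G2/M.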

[6] = test system: HT-29; experiment: Cell cycle arrest in combretastatin A-4 resistant human HT-29 cells assessed as accumulation at G2 phase at 50 nM after 24 hrs by propidium iodide staining-based flow cytometry (reference value: 15.6 +/- 0.1%); format: functional
[7] = Cell cycle arrest in human 518A2 cells assessed as accumulation at G1 phase at 100 nM after 24 hrs by propidium iodide staining-based flow cytometry (reference value: 49.5%); format: functional
[8] = Cell cycle arrest in human 518A2 cells assessed as accumulation at S phase at 100 nM after 24 hrs by propidium iodide staining-based flow cytometry (reference value: 20.4%); format: functional
[9] = Cell cycle arrest in human 518A2 cells assessed as accumulation at G2/M phase at 100 nM after 24 hrs by propidium iodide staining-based flow cytometry (reference value: 26.3%); format: functional
[10] = Cell cycle arrest in human HCT116 cells expressing wild type p53 assessed as accumulation at G1 phase at 100 nM after 24 hrs by propidium iodide staining-based flow cytometry (reference value: 56.7%); format: functional; settings: HCT-116
[11] = Cell cycle arrest in human HCT116 cells expressing wild type p53 assessed as accumulation at G1 phase at 50 nM after 24 hrs by propidium iodide staining-based flow cytometry (reference value: 56.7%); format: functional; settings: HCT-116
[12] = Cell cycle arrest in human 518A2 cells assessed as G2/M index ratio at 100 nM after 24 hrs by propidium iodide staining-based flow cytometry relative to control; format: functional
[13] = test system: 518A2; experiment: Induction of microtubule disruption in human 518A2 cells at 100 nM incubated for 24 hrs by DAPI staining based immunofluorescence microscopic analysis; format: cell-based
Procedure, shortened: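 518A2 cells (25,000/well) on coverslips treated 24 h with 100 nM. Cells fixed in 4% formaldehyde, permeabilized and blocked (Triton X-100/BSA). Stained with mouse anti-alpha-tubulin (37 °C, 1 h) and AlexaFluor-488 secondary; nuclei counterstained with DAPI (1 µg/mL). Imaged by fluorescence microscopy at 400×.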

[14] = Cytotoxicity against fertilized white leghorn chicken embryos in CAM model assessed as lethality at 5 nmol after 24 hrs relative to control; format: organism-based, Gallus gallus; settings: in vivo
Procedure, shortened: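 Day-5 fertilized eggs (37 °C, 50-60% humidity) windowed, with 6 mm silicon rings placed on CAM vessels and incubated a further 24 h. Compound diluted to 500 µM in PBS and pipetted inside the ring (10 µL = 5 nmol); DMSO control. Vessel changes documented by stereomicroscopy at 0, 12 and 24 h.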

[15] = test system: HT-29; experiment: Antivascular activity against in combretastatin A-4 resistant human HT-29 cells xenografted in fertilized white leghorn chicken egg chorioallantoic membrane assessed as blood vessel hemorrhage at 5 nmol after 24 hrs by hematoxylin and eosin staining based stereomicroscopic analysis; format: functional, cell-based
Procedure, shortened: (§2)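 Pellets of 1 × 10⁶ HT-29 cells in 10 μL of 1:1 matrigel/serum-free RPMI (gelled 30 min, 37 °C) were placed on the CAM of fertilized eggs and left 48 h. Then 100 μL of a 50 μM PBS dilution (5 nmol) was pipetted outside a silicon ring around the pellet; DMSO served as control. After 24 h, stereomicroscopy was done, and micro-xenografts were explanted, formalin-fixed, paraffin-embedded and HE-stained.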

[16] = test system: HT-29; experiment: Antivascular activity against in combretastatin A-4 resistant human HT-29 cells xenografted in fertilized white leghorn chicken egg chorioallantoic membrane assessed as retraction of tumor cells at 5 nmol after 24 hrs by hematoxylin and eosin staining based stereomicroscopic analysis; format: functional, cell-based; procedure, shortened: as §2
[17] = test system: 1411HP; experiment: Vascular disrupting activity against multidrug resistant human 1411HP cells xenografted in athymic nude mouse assessed as discoloration of tumor at 100 mg/kg, ip after 24 hrs; format: functional, organism-based
Procedure, shortened: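 Athymic nude mice carried subcutaneous flank xenografts from 8 million cells in PBS. A single intraperitoneal dose of 100 mg/kg was given, and tumor discoloration was photographed 24 h later.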

[18] = test system: 1411HP; experiment: Vascular disrupting activity against multidrug resistant human 1411HP cells xenografted in athymic nude mouse assessed as tumor necrosis at 100 mg/kg, ip after 24 hrs by hematoxylin and eosin staining based microscopic analysis; format: functional, organism-based
Procedure, shortened: (§3)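 Athymic nude mice carried subcutaneous flank xenografts from 8 million cells. A single intraperitoneal dose of 100 mg/kg was given. After 24 h tumors were explanted, fixed in 5% formalin, paraffin-embedded and HE-stained for microscopic examination of vessels, hemorrhage and necrosis.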

[19] = test system: A2780cisR; experiment: Vascular disrupting activity against human A2780cis cells xenografted in athymic nude mouse assessed as hemorrhage at 100 mg/kg, ip after 24 hrs by hematoxylin and eosin staining based microscopic analysis; format: functional, organism-based; procedure, shortened: as §3
[20] = test system: Chorioallantoic membrane; experiment: Antivascular activity in fertilized white leghorn chicken egg chorioallantoic membrane assessed as blood vessel hemorrhage at 5 nmol after 12 hrs by stereomicroscopic analysis; format: functional, tissue-based; settings: Gallus gallus
Procedure, shortened: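 Fertilized white leghorn SPF eggs were incubated to day 5 at 37 °C and 50–60% humidity. A shell window was cut, 6 mm silicon rings were placed on developing CAM vessels, and eggs were incubated another 24 h. Compound (500 μM in PBS; 10 μL = 5 nmol, 20 μL = 10 nmol) or DMSO was pipetted inside the ring. Vessel changes were imaged by stereomicroscope at 0, 12 and 24 h.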

[21] = Cytotoxicity against fertilized white leghorn chicken embryos in CAM model assessed as lethality at 2.5 nmol after 24 hrs relative to control; format: organism-based, Gallus gallus; settings: in vivo

## COc1cc(-c2ncn(C)c2-c2ccc3c(c2)c(Cl)cn3C)cc(Br)c1OC.Cl
[1]
  IC50: 31.3 nM
[2]
  IC50: 27.4 nM
[3]
  IC50: 21.3 nM
[4]
  Activity: 13.5%
[5]
  Activity: 4.6%
[6]
  Activity: 15.2%
[7]
  Activity: 41%
[8]
  Activity: 17.8%
[9]
  Activity: 33.9%
[10]
  Activity: 9%
[11]
  Activity: 53.9%
[12]
  Ratio: 1.5
[13]
  Activity: Active
[14]
  mortality at 24 h: 33%
[15]
  Activity: Active
[16]
  Activity: Active
[17]
  Activity: Active
[18]
  Activity: Active
[19]
  Activity: Active

## COc1cc(-c2ncn(C)c2-c2ccc3c(c2)c(Cl)cn3C)cc(OC)c1OC
[1]
  IC50: 26.2 nM
[2]
  IC50: 9.5 nM
[3]
  IC50: 26.2 nM
[10]
  Activity: 9.3%
[11]
  Activity: 43.6%
[20]
  Activity: Active
[14]
  mortality at 24 h: 80%
[21]
  mortality at 24 h: 67%
